Activity calls are given as the source filed them. No cut-off for these calls is given here.
Tests used:
MCF7 [1] = test: Induction of cell cycle arrest in human MCF7 cells assessed as accumulation at G1 phase at IC50 level incubated for 24 hrs by propidium iodide staining based flow cytometry (reference value: 72.3%); assay type: functional
How it was run: (§1)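 Floating and adherent cells were fixed in 70% ethanol at 4 °C and rehydrated. They were stained 15 min with PI/Triton X-100/RNase A. 10000 events were acquired by flow cytometry. G0/G1, S and G2/M percentages were gated in FlowJo.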

MCF7 [2] = test: Induction of apoptosis in human MCF7 cells assessed as increase in caspase-3 mRNA expression at IC50 level incubated for 24 hrs by RT-PCR method; assay type: functional, cell-based
How it was run: (§2)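 Total RNA was Trizol-extracted and 1 µg reverse-transcribed with random primers. Real-time PCR ran 95 °C 3 min, then 40 cycles of 95 °C 1 s / 60 °C 20 s. Fold change came from comparative CT, normalised to β-actin. Reactions ran in triplicate, across three experiments.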

MCF7 [3] = test: Induction of apoptosis in human MCF7 cells assessed as increase in Bax mRNA expression at IC50 level incubated for 24 hrs by RT-PCR method; assay type: functional, cell-based; how it was run: as §2
MCF7 [4] = test: Increase in cyclin B1 mRNA expression in human MCF7 cells at IC50 level incubated for 24 hrs by RT-PCR method; assay type: functional; how it was run: as §2
MCF7 [5] = test: Induction of cell cycle arrest in human MCF7 cells assessed as reduction in accumulation at G2/M phase at IC50 level incubated for 24 hrs by propidium iodide staining based flow cytometry; assay type: functional; how it was run: as §1
MCF7 [6] = test: Induction of cell morphology changes in human MCF7 cells assessed as cell detachment at IC50 level incubated for 48 hrs by phase contrast microscopy; assay type: functional, cell-based
How it was run: (§3)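 MCF-7 cells were kept in DMEM/10% FBS and used at passages 4-8. […] Detachment, shrinkage and viable cell numbers were scored under phase contrast microscopy against untreated cells.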

MCF7 [7] = test: Induction of apoptosis in human MCF7 cells assessed as chromatin condensation at IC50 level incubated for 24 hrs by Hoechst […] staining based fluorescence microscopy; assay type: functional
How it was run: (§4)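 They were fixed in 4% paraformaldehyde and stained with Hoechst […] (5 µg/mL, 30 min, room temperature). Nuclei in random fields were imaged by fluorescence microscopy (ex 350 / em 460 nm). Apoptotic fraction is mean ± SD of three independent experiments; DMSO control.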

A549 = test: Anticancer activity against human A549 cells assessed as reduction in cell growth incubated for 48 hrs by MTT assay; assay type: functional, cell-based; details: A549, 48 h
MCF7 [8] = test: Effect on CDK1 cyclin D1 mRNA expression in human MCF7 cells at IC50 level incubated for 24 hrs by RT-PCR method; assay type: functional, cell-based; how it was run: as §2
MCF7 [9] = test: Induction of apoptosis in human MCF7 cells assessed as nuclear fragmentation at IC50 level incubated for 24 hrs by Hoechst […] staining based fluorescence microscopy; assay type: functional; how it was run: as §4
MCF7 [10] = test: Inhibition of cell migration of human MCF7 cells at IC50 level incubated for 24 to 72 hrs by phase contrast microscopy based wound healing assay; assay type: functional
How it was run: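 Confluent MCF-7 monolayers (5×10^5 cells/well, 24 h) were scratched with a pipette tip and washed with PBS pH 7.4. Medium with IC50 concentrations was then added. Cells entering the wound were photographed by phase contrast at 0, 24, 48 and 72 h, in ≥3 random fields per well.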

MCF7 [11] = test: Induction of cell cycle arrest in human MCF7 cells assessed as reduction in accumulation at S phase at IC50 level incubated for 24 hrs by propidium iodide staining based flow cytometry; assay type: functional; how it was run: as §1
MCF7 [12] = test: Increase in E-cadherin mRNA expression in human MCF7 cells at IC50 level incubated for 24 hrs by RT-PCR method; assay type: functional; how it was run: as §2
MCF7 [13] = test: Reduction in cyclin D1 mRNA expression in human MCF7 cells at IC50 level incubated for 24 hrs by RT-PCR method; assay type: functional, cell-based; how it was run: as §2
MCF7 [14] = test: Anticancer activity against human MCF7 cells assessed as reduction in cell viability at IC50 level incubated for 48 hrs; assay type: functional, cell-based; how it was run: as §3
MCF7 [15] = test: Induction of apoptosis in human MCF7 cells assessed as reduction in Bcl2 mRNA expression at IC50 level incubated for 24 hrs by RT-PCR method; assay type: functional, cell-based; how it was run: as §2
MCF7 [16] = test: Induction of ROS generation in human MCF7 cells at IC50 level incubated for 24 hrs by carboxy-DCFDA staining based fluorescence microscopy; assay type: functional
How it was run: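 Carboxy-DCFDA (10 µM) was added for 30 min at room temperature in the dark. Cells were washed and resuspended at 5×10^4 cells/mL. Fluorescence was read by spectrofluorometry at ex 488 / em 525 nm, with fluorescence microscopy images also taken.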

MCF7 [17] = test: Inhibition of colony formation in human MCF7 cells assessed as reduction in clonogenic survival at IC50 level incubated for 24 hrs followed medium replacement with fresh medium and further incubation for 14 days; assay type: functional
MCF7 [18] = test: Reduction in mitochondrial membrane potential in human MCF7 cells at IC50 level incubated for 24 hrs by rhodamine 123 staining based fluorescence microscopy; assay type: functional
How it was run: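 Harvested cells were loaded with rhodamine 123 (5 µg/mL), washed and incubated 30 min at room temperature. They were analysed by flow cytometry and fluorescence microscopy, and fluorescence loss was quantified by spectrofluorometry vs untreated cells.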

MCF7 [19] = test: Induction of apoptosis in human MCF7 cells assessed as increase in caspase-7 mRNA expression at IC50 level incubated for 24 hrs by RT-PCR method; assay type: functional, cell-based; how it was run: as §2
MCF7 [20] = test: Increase in beta-catenin mRNA expression in human MCF7 cells at IC50 level incubated for 24 hrs by RT-PCR method; assay type: functional; how it was run: as §2
MCF7 [21] = test: Induction of apoptosis in human MCF7 cells assessed as DNA fragmentation at IC50 level incubated for 24 hrs by ethidium bromide staining based agarose gel electrophoresis method; assay type: functional, cell-based
How it was run: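 Pellets were lysed in SDS/EDTA/Tris pH 8.0 buffer with RNase A (37 °C, 90 min), then proteinase K (50 °C, 1 h). DNA was precipitated with ammonium acetate/ethanol. It was run on 1.5% agarose in TBE and stained with ethidium bromide, against control cells.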

HaCaT = test: Cytotoxic activity against human HaCaT cells assessed as reduction in cell growth incubated for 48 hrs by MTT assay; assay type: cell-based
HeLa = test: Anticancer activity against human HeLa cells assessed as reduction in cell growth incubated for 48 hrs by MTT assay; assay type: functional, cell-based
MCF7 [22] = test: Induction of cell morphology changes in human MCF7 cells assessed as cell shrinkage at IC50 level incubated for 48 hrs by phase contrast microscopy; assay type: functional, cell-based; how it was run: as §3
MCF7 [23] = test: Anticancer activity against human MCF7 cells assessed as reduction in cell growth incubated for 48 hrs by MTT assay; assay type: functional, cell-based; details: MCF7, 48 h

| IC50 (A549) [nM] | SMILES | Activity (MCF7 [1]) [%] | Activity (MCF7 [2]) | Activity (MCF7 [3]) | fold change (FC) (MCF7 [4]) | Activity (MCF7 [5]) | Activity (MCF7 [6]) | Activity (MCF7 [8]) | inhibition (MCF7 [10]) | Activity (MCF7 [11]) | fold change (FC) (MCF7 [12]) | inhibition (MCF7 [13]) | Activity (MCF7 [14]) | Activity (MCF7 [15]) | fold change (FC) (MCF7 [16]) | inhibition (INH) (MCF7 [17]) [%] | inhibition (INH) (MCF7 [18]) [%] | Activity (MCF7 [19]) | fold change (FC) (MCF7 [20]) | Activity (MCF7 [21]) | further results |
| --- | --- | --- | --- | --- | --- | --- | --- | --- | --- | --- | --- | --- | --- | --- | --- | --- | --- | --- | --- | --- | --- |
| 1130 | Fc1ccc(-c2nn(-c3ccccc3)cc2-c2nc3cc(F)ccc3[nH]2)cc1 | 84.7 | Active | Active | 1.1 | Active | Active | inactive | Active | Active | 1.6 | Active | Active | Active | 2 | 50 | 44 | Active | 1.4 | Active | Activity (MCF7 [7]): 26%; Activity (MCF7 [9]): 26%; IC50 (HaCaT): > 50000 nM; IC50 (HeLa): 1570 nM; Activity (MCF7 [22]): Active; IC50 (MCF7 [23]): 950 nM |
| 1340 | Clc1ccc(-c2nn(-c3ccccc3)cc2-c2nc3cc(Cl)ccc3[nH]2)cc1 | 81.3 | Active | Active | 1.1 | Active | Active | inactive | Active | Active | 1.6 | Active | Active | Active | 2 | 50 | 44 | Active | 1.4 | Active | Activity (MCF7 [7]): 32%; Activity (MCF7 [9]): 32%; IC50 (HaCaT): > 50000 nM; IC50 (HeLa): 1630 nM; Activity (MCF7 [22]): Active; IC50 (MCF7 [23]): 1170 nM |
| 1810 | Brc1ccc2[nH]c(-c3cn(-c4ccccc4)nc3-c3ccccc3)nc2c1 | 85.2 | Active | Active | 1.1 | Active | Active | inactive | Active | Active | 2.2 | Active | Active | Active | 2 | 50 | 62 | Active | 1.4 | Active | IC50 (HaCaT): > 50000 nM; IC50 (HeLa): 1760 nM; Activity (MCF7 [22]): Active; IC50 (MCF7 [23]): 830 nM |

Reference: ChEMBL document CHEMBL3612055, “Design, synthesis and biological evaluation of 1,3-diphenyl-1H-pyrazole derivatives containing benzimidazole skeleton as potential anticancer and apoptosis inducing agents” (Eur J Med Chem, 2015)
